From ChEMBL document CHEMBL4828710, “Lead optimization to improve the antiviral potency of 2-aminobenzamide derivatives targeting HIV-1 Vif-A3G axis” (Eur J Med Chem, 2021) come the findings set out here.

For data set [1], the system named is H9. Description: Cytotoxicity against human H9 cells assessed as cell viability incubated for 7 days by MTT colorimetric assay. Particulars: H9, 168 h, time 7 day. Type of data set: functional. An outline of the steps:
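H9 cells (2 × 10⁵/well) were incubated with varying compound concentrations in RPMI-1640 with 10% FBS at 37 °C in 5% CO₂ for seven days. Viability was read by MTT colorimetric assay, and CC50 was calculated.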
In general terms: Tetrazolium assays rely on reduction of a dye to a coloured formazan, in cell work by metabolically active cells.

A short description of data set [2]: Therapeutic index, ratio of CC50 for cytotoxicity against human H9 cells to EC50 for antiviral activity against HIV13B. Type of data set: toxicity, cell-based. The settings on record: read-out: TI. The method in brief:
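TI = CC50/EC50. For EC50, H9 cells were infected with HIV-1 IIIB at MOI 0.03 for 2 h, washed three times, plated at 4 × 10⁴ cells/well with serial compound dilutions, and kept 7 days at 37 °C, 5% CO₂; supernatant p24 was read by in-house ELISA. For CC50, uninfected H9 cells at 2 × 10⁵/well in RPMI-1640 with 10% FBS were kept 7 days, then read by MTT.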

Data set [3] relates to Human immunodeficiency virus 1. Kind of data set: Antiviral activity against HIV13B infected in human H9 cells assessed as p24 level incubated for 7 days by ELISA. Type of data set: functional, organism-based. Particulars: Human immunodeficiency virus 1, 3B, H9, 168 h. An outline of the steps:
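H9 cells were infected with HIV-1 IIIB at MOI 0.03 for 2 h, washed three times and resuspended in RPMI-1640. Infected cells (4 × 10⁴/well) were cultured with serially diluted compound at 37 °C in 5% CO₂ for 7 days. Supernatant p24 was measured by in-house ELISA, and EC50 was calculated.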
In general terms: In an ELISA, binding on a coated surface is turned into a signal by an enzyme label.

Data set [4] deals with Virion infectivity factor (Human immunodeficiency virus type 1 group M subtype B (isolate NY5)(HIV-1)) (UniProt P12504). Description: Reversal of HIV1 Vif mediated A3G degradation in HIV1 infected human H9 cells for 48 hrs by western blotting analysis. The settings on record: Human immunodeficiency virus 1. Type of data set: cell-based. The method in brief:
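Cells expressing A3G-HA and Vif were treated with compound at 50, 10 and 2 (three concentrations) at 37 °C for 48 h. They were then washed in ice-cold PBS and lysed in RIPA. A3G-HA and Vif were detected by SDS-PAGE, PVDF transfer, primary antibodies overnight at 4 °C, and HRP secondary for 2 h at room temperature, with chemiluminescence on X-ray film.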
In general terms: Immunoblotting shows a protein as a band on a membrane.

In data set [5] the test system is Human immunodeficiency virus 1. Description: Antiviral activity against IN resistant HIV1 pYU2G14OS/Q148H infected in human TZM-bl cells assessed as inhibition of replication for 48 hrs by microplate reader method. Type of data set: functional, organism-based. The settings on record: Human immunodeficiency virus 1, pYU2G14OS/Q148H.
For data set [6], the system named is Human immunodeficiency virus 1. Kind of data set: Antiviral activity against NRTI resistant HIV1-4755-5 infected in human TZM-bl cells assessed as inhibition of replication for 48 hrs by microplate reader method. The settings on record: Human immunodeficiency virus 1, 4755-5, TZM-bl. Type of data set: functional, organism-based.
The subject of data set [7] is Human immunodeficiency virus. Description: Antiviral activity against FI resistant HIV PNL4-3-3gp41(364)V38A N42T infected in human TZM-bl cells assessed as inhibition of replication for 48 hrs by microplate reader method. Type of data set: functional, organism-based.
For data set [8], the system named is H9. Kind of data set: Reduction in HIV1 Vif expression in HIV1 infected human H9 cells assessed as for 48 hrs by western blotting analysis. The settings on record: Human immunodeficiency virus 1, dose 2-50 µM. Type of data set: functional, cell-based. The method in brief: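 Cells were exposed to the compound at […] at 37 °C for 48 h, then washed with ice-cold PBS and lysed in RIPA buffer. A3G-HA and Vif were resolved by SDS-PAGE and transferred to PVDF. Blots were probed overnight at 4 °C with primary antibodies, then 2 h at room temperature with HRP secondary antibodies. Bands were visualized by chemiluminescence on X-ray film.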

Data set [9] relates to Human immunodeficiency virus 1. Kind of data set: Antiviral activity against PI resistant HIV-1 L70R/M461/L63P/V82T/184V infected in human TZM-bl cells assessed as inhibition of replication for 48 hrs by microplate reader method. Type of data set: functional, organism-based. The settings on record: Human immunodeficiency virus 1, L70R/M461/L63P/V82T/184V.
The subject of data set [10] is Human immunodeficiency virus 1. Kind of data set: Antiviral activity against NNRTI resistant HIV1 A17 infected in human TZM-bl cells assessed as inhibition of replication for 48 hrs by microplate reader method. Type of data set: functional, organism-based. Particulars: Human immunodeficiency virus 1, A17, TZM-bl.

SMILES strings stand for the structures. pEC50: −log10 of the molar value. Active and inactive are the calls of the source. No cut-off for these calls is given here. Where only a bound is given, the exact number is not on record here.

Chain of Virion infectivity factor (Human immunodeficiency virus type 1 group M subtype B (isolate NY5)(HIV-1)) (P12504 whole entry): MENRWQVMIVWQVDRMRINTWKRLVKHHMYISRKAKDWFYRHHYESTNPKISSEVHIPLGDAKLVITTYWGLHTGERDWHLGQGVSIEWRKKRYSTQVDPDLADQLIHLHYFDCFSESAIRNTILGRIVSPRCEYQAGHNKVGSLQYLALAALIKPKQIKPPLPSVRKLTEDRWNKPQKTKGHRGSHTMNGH

In the case of `COc1ccc(F)cc1NC(=O)c1c(N)ncnc1Sc1ccc([N+](=O)[O-])cc1`, the CC50 in the data set on H9 [1] turned out to be 26.6 µM. Moreover, in data set [2], the selectivity ratio stood at 0.65. In addition, in data set [3], the negative logarithm of the EC50 (pEC50) was 4.39.
`COc1ccc(OCCO)cc1NC(=O)c1c(N)cccc1Sc1ccc([N+](=O)[O-])cc1`: in data set [3], the pEC50 was < 4.00.
For the compound `COc1ccc(NC(=O)c2c(N)cccc2S(=O)(=O)c2ccc([N+](=O)[O-])cc2)cc1O`, in data set [3], the negative-log EC50 (pEC50) was < 4.00.
Take `COc1ccc(O)cc1NC(=O)c1c(N)ncnc1Sc1ccc([N+](=O)[O-])cc1`: the half-maximal cytotoxic concentration (CC50) in the data set on H9 [1] stood at 35.8 µM. Moreover, the selectivity ratio in data set [2] is 0.88. For the same compound, the negative logarithm of the EC50 (pEC50) in data set [3] was 4.39.
The matching figures for `COc1ccccc1NC(=O)c1c(N)cccc1S(=O)(=O)c1ccc([N+](=O)[O-])cc1`: > 468 µM, > 1380 and 6.47.
For the compound `COc1ccc(F)cc1NC(=O)c1c(N)cccc1Sc1ccc([N+](=O)[O-])cc1`, the CC50 in the data set on H9 [1] was > 100 µM. The selectivity ratio in [2] is > 47.2. For the same compound, in data set [3], the negative-log EC50 (pEC50) was 5.67.
With `COc1ccc(NC(=O)c2c(N)cccc2S(=O)(=O)c2ccc([N+](=O)[O-])cc2)cc1OC`, the CC50 with H9 [1] was > 100 µM. In addition, the selectivity ratio in data set [2] is > 6.45. Moreover, in data set [3], the negative-log EC50 (pEC50) was 4.81.
On the same counts, the results for `COc1ccc(OC)c(NC(=O)c2c(N)cccc2S(=O)(=O)c2ccc([N+](=O)[O-])cc2)c1` are > 200 µM, > 50.4 and 5.40.
Consider `COc1cc(NC(=O)c2c(N)cccc2S(=O)(=O)c2ccc([N+](=O)[O-])cc2)cc(OC)c1`, for which, in [3], the pEC50 was < 4.00.
On to `COc1ccccc1NC(=O)c1c(N)ncnc1Sc1ccc([N+](=O)[O-])cc1`, for which the CC50 with H9 [1] came to 32.9 µM. Besides, the selectivity ratio in [2] was 3.38. The negative-log EC50 (pEC50) in [3] is 5.01.
Consider `COc1ccc(O)cc1NC(=O)c1c(N)cccc1Sc1ccc([N+](=O)[O-])cc1`, for which, in the data set with H9 [1], the CC50 is > 100 µM. The selectivity ratio in [2] was > 213. The pEC50 in data set [3] is 6.33.
Turning to `COc1ccc(O)cc1NC(=O)c1c(N)cccc1S(=O)(=O)c1ccc([N+](=O)[O-])cc1`, the Activity result in data set [4] was “Dose-Dependent Effect”. For the same compound, the CC50 with H9 [1] was 259 µM. Also, the negative logarithm of the EC50 (pEC50) is 5.43 in data set [5]; 5.08 in [6]; 5.52 in [7]; 5.36 in [9]; 4.33 in data set [10]; 7.15 in [3]. Moreover, in data set [2], the selectivity ratio came out at 3700. Moreover, the outcome in the data set with H9 [8] was Active.
As for `Nc1cccc(S(=O)(=O)c2ccc([N+](=O)[O-])cc2)c1C(=O)Nc1ccc(Cl)cc1F`, the 50% cytotoxic concentration (CC50) in the data set with H9 [1] was > 100 µM. The selectivity ratio in data set [2] was > 9.71. For the same compound, the pEC50 in data set [3] was 4.99.
On to `COc1cc(O)ccc1NC(=O)c1c(N)cccc1S(=O)(=O)c1ccc([N+](=O)[O-])cc1`, for which the CC50 in the data set with H9 [1] is 54.7 µM. Besides, in data set [2], the selectivity ratio came to 9.48. For the same compound, in [3], the pEC50 is 5.24.
Regarding `Cc1cc(C)cc(NC(=O)c2c(N)cccc2S(=O)(=O)c2ccc([N+](=O)[O-])cc2)c1`, in the data set on H9 [1], the CC50 was > 100 µM. For the same compound, in data set [2], the selectivity ratio was > 3.79. Further, in [3], the pEC50 is 4.58.
In the case of `Cc1cc(Br)ccc1NC(=O)c1c(N)cccc1S(=O)(=O)c1ccc([N+](=O)[O-])cc1`, the negative logarithm of the EC50 (pEC50) in [3] is < 4.00.
On to `Nc1ccn([C@@H]2CS[C@H](CO)O2)c(=O)n1` [LAMIVUDINE], for which the CC50 in the data set on H9 [1] is > 200 µM. Besides, the selectivity ratio in [2] was > 976. Further, the pEC50 in data set [3] is 6.68.
As to `COc1ccc(OCCN2CCOCC2)cc1NC(=O)c1c(N)cccc1Sc1ccc([N+](=O)[O-])cc1`, the pEC50 in data set [3] was < 4.00.
Still for that read-out and setting: the value for `COc1ccc(C(=O)O)cc1NC(=O)c1c(N)cccc1S(=O)(=O)c1ccc([N+](=O)[O-])cc1` was < 4.00.
In the case of `COc1ccc(OC)c(NC(=O)c2c(N)cccc2Sc2ccc([N+](=O)[O-])cc2)c1`, the cytotoxic concentration (CC50) in the data set on H9 [1] was > 200 µM. In data set [2], the selectivity ratio is > 49.4. Moreover, the pEC50 in data set [3] was 5.39.
Turning to `COc1ccc(C(=O)O)cc1NC(=O)c1c(N)cccc1Sc1ccc([N+](=O)[O-])cc1`, the CC50 in the data set with H9 [1] is > 100 µM. Besides, the selectivity ratio in [2] was > 238. In [3], the pEC50 is 6.38.
Take `COc1ccc(NC(=O)c2c(N)cccc2S(=O)(=O)c2ccc([N+](=O)[O-])cc2)cc1`: the pEC50 in data set [3] was < 4.00.
As for `COc1ccc(OCCCO)cc1NC(=O)c1c(N)cccc1Sc1ccc([N+](=O)[O-])cc1`, the pEC50 in [3] is < 4.00.
As for `COc1cccc(NC(=O)c2c(N)cccc2S(=O)(=O)c2ccc([N+](=O)[O-])cc2)c1`, the pEC50 in data set [3] was < 4.00.
Consider `COc1ccc(NC(=O)c2c(N)cccc2S(=O)(=O)c2ccc([N+](=O)[O-])cc2)c(OC)c1`, for which, in the data set on H9 [1], the cytotoxic concentration (CC50) is > 100 µM. Also, the selectivity ratio in data set [2] is > 27.9. For the same compound, in data set [3], the negative logarithm of the EC50 (pEC50) was 5.45.
Turning to `COc1ccc(F)cc1NC(=O)c1c(N)cccc1S(=O)(=O)c1ccc([N+](=O)[O-])cc1`, the CC50 with H9 [1] came to 89.6 µM. For the same compound, in data set [2], the selectivity ratio is 46.4. The pEC50 in [3] is 5.71.
Take `COc1ccc(Cl)cc1NC(=O)c1c(N)ncnc1Sc1ccc([N+](=O)[O-])cc1`: in the data set on H9 [1], the CC50 stood at 2.22 µM. Moreover, in [2], the selectivity ratio turned out to be 0.11. Further, the negative logarithm of the EC50 (pEC50) in data set [3] is 4.70.
Turning to `Nc1cccc(S(=O)(=O)c2ccc([N+](=O)[O-])cc2)c1C(=O)Nc1ccc(O)cc1`, the CC50 in the data set on H9 [1] stood at 32.5 µM. Besides, the negative-log EC50 (pEC50) in [3] is 5.34.
`Nc1cccc(S(=O)(=O)c2ccc([N+](=O)[O-])cc2)c1C(=O)Nc1cccc(O)c1`: in data set [3], the negative logarithm of the EC50 (pEC50) is < 4.00.

As a reminder, the CC50 is the concentration at which the toxic effect on the cells reaches its halfway point. Usually pEC50 stands for the EC50 on a negative log10 scale, so that one unit is a factor of ten.
